The values below come from PubChem BioAssay AID652011 (Sanford-Burnham Center for Chemical Genomics, 2013).

Where “and” joins values, the source holds several entries; their conditions need not be identical. Identical values can stand only once.

Sequence of Hypoxia-inducible factor 1-alpha (Homo sapiens) (Q16665 whole entry, looked up): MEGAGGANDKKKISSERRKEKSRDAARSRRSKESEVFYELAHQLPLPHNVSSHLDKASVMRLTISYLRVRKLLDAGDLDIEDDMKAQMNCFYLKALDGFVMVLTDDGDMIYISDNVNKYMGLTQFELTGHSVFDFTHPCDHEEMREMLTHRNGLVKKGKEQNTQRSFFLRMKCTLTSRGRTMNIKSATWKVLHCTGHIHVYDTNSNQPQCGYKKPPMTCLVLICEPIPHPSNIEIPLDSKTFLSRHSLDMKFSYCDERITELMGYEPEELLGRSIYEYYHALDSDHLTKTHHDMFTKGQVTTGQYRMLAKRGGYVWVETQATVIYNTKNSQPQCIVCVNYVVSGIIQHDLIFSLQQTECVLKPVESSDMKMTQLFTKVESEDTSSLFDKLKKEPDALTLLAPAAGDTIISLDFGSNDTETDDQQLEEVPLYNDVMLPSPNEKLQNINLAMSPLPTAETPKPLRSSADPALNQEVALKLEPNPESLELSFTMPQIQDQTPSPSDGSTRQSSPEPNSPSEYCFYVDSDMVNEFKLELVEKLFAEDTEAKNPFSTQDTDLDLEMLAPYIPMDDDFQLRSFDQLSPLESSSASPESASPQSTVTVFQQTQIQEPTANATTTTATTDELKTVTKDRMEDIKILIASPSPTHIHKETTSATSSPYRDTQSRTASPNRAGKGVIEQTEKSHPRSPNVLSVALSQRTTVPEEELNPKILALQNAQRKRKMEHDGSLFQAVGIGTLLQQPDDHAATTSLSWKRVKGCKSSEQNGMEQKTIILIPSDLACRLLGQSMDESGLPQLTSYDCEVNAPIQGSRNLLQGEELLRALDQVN

The experiment has as its target Hypoxia-inducible factor 1-alpha (Homo sapiens) (UniProt Q16665). Description: HIF reporter inhibition across pancreatic and renal lines – cell-based, luminescence, MIAPaCa-2, 786-0, panel, SAR follow-up (AID 652011). As to conditions: MIAPaCa-2/PANC HIF reporter, luciferase luminescence, desferoxamine, overnight, HIF1a, run 1; at 99 µM (top of the series). The method in brief: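 Reagent: Desferoxamine added before compound | Doses: Compounds from 10 mM and 0.3125 mM stocks, 1% DMSO final | Times: Overnight seeding and compound exposure, 37 °C, 5% CO2, 10-min detection | Measured by: One-Glo luciferase luminescence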
Consider `CNC(=O)CCc1nc(-c2ccc(OC)cc2)no1`, for which the inhibition (usually the relative decrease from the control value, in per cent) was -51.1%.

With `COc1ccccc1NC(=O)CCc1nc(-c2ccc(C(C)(C)C)cc2)no1`, the inhibition was found to be 67.6%.

For the compound `CN(C)C(=O)CCc1nc(-c2ccc(C(C)(C)C)cc2)no1`, the inhibition is -59.6% and -77.5%.

As to `CCNC(=O)CCc1nc(-c2c(Cl)cccc2Cl)no1`, the inhibition amounted to 13.2%.

For the compound `CC(C)(C)c1ccc(-c2noc(CCC(=O)NC3CCCCC3)n2)cc1`, the inhibition worked out at 41.6%.

On to `CNC(=O)CCc1nc(-c2ccc(Cl)cc2)no1`, for which the inhibition is -25.6%.

On to `CCCCc1ccc(-c2noc(CCC(=O)NC(C)(C)C)n2)cc1`, for which the inhibition stood at 86.1%.

With `CCN(CC)C(=O)CCc1nc(-c2ccc(C(C)(C)C)cc2)no1`, the inhibition is -20.8% and 47.7%.

For the compound `CC(C)(C)NC(=O)CCc1nc(-c2ccccc2)no1`, the inhibition was -47.1%.

Regarding `CCC(C)NC(=O)CCc1nc(-c2ccccc2)no1` (stereo not given), the inhibition was -33.5%.
